{"source": "ChEMBL document CHEMBL3526053", "about": "“Species-dependent uptake of glycylsarcosine but not oseltamivir in Pichia pastoris expressing the rat, mouse, and human intestinal peptide transporter PEPT1” (Drug Metab Dispos, 2012)", "molecules": {"B1": {"name": "Solute carrier family 15 member 1 (Mus musculus) (protein)", "chain": "MGMSKSRGCFGYPLSIFFIVVNEFCERFSYYGMRALLVLYFRNFLGWDDNLSTAIYHTFVALCYLTPILGALIADSWLGKFKTIVSLSIVYTIGQAVISVSSINDLTDHDHNGSPDSLPVHVALSMVGLALIALGTGGIKPCVSAFGGDQFEEGQEKQRNRFFSIFYLAINGGSLLSTIITPILRVQQCGIHSQQACYPLAFGVPAALMAVALIVFVLGSGMYKKFQPQGNIMGKVAKCIGFAIKNRFRHRSKAYPKREHWLDWAKEKYDERLISQIKMVTKVMFLYIPLPMFWALFDQQGSRWTLQATTMNGKIGAIEIQPDQMQTVNAILIVIMVPIVDAVVYPLIAKCGFNFTSLKKMTVGMFLASMAFVVAAIVQVEIDKTLPVFPGGNQVQIKVLNIGNNNMTVHFPGNSVTLAQMSQTDTFMTFDIDKLTSINISSSGSPGVTTVAHDFEQGHRHTLLVWNPSQYRVVKDGLNQKPEKGENGIRFVNTLNEMVTIKMSGKVYENVTSHNASGYQFFPSGEKQYTINTTAVAPTCLTDFKSSNLDFGSAYTYVIRRASDGCLEVKEFEDIPPNTVNMALQIPQYFLLTCGEVVFSVTGLEFSYSQAPSNMKSVLQAGWLLTVAVGNIIVLIVAGAGHFPKQWAEYILFASLLLVVCVIFAIMARFYTYINPAEIEAQFDEDEKKKGIGKENPYSSLEPVSQTNM"}, "B2": {"name": "Solute carrier family 15 member 1 (Homo sapiens) (protein)", "chain": "MGMSKSHSFFGYPLSIFFIVVNEFCERFSYYGMRAILILYFTNFISWDDNLSTAIYHTFVALCYLTPILGALIADSWLGKFKTIVSLSIVYTIGQAVTSVSSINDLTDHNHDGTPDSLPVHVVLSLIGLALIALGTGGIKPCVSAFGGDQFEEGQEKQRNRFFSIFYLAINAGSLLSTIITPMLRVQQCGIHSKQACYPLAFGVPAALMAVALIVFVLGSGMYKKFKPQGNIMGKVAKCIGFAIKNRFRHRSKAFPKREHWLDWAKEKYDERLISQIKMVTRVMFLYIPLPMFWALFDQQGSRWTLQATTMSGKIGALEIQPDQMQTVNAILIVIMVPIFDAVLYPLIAKCGFNFTSLKKMAVGMVLASMAFVVAAIVQVEIDKTLPVFPKGNEVQIKVLNIGNNTMNISLPGEMVTLGPMSQTNAFMTFDVNKLTRINISSPGSPVTAVTDDFKQGQRHTLLVWAPNHYQVVKDGLNQKPEKGENGIRFVNTFNELITITMSGKVYANISSYNASTYQFFPSGIKGFTISSTEIPPQCQPNFNTFYLEFGSAYTYIVQRKNDSCPEVKVFEDISANTVNMALQIPQYFLLTCGEVVFSVTGLEFSYSQAPSNMKSVLQAGWLLTVAVGNIIVLIVAGAGQFSKQWAEYILFAALLLVVCVIFAIMARFYTYINPAEIEAQFDEDEKKNRLEKSNPYFMSGANSQKQM"}, "B3": {"name": "Solute carrier family 15 member 1 (Rattus norvegicus) (protein)", "chain": "MGMSKSRGCFGYPLSIFFIVVNEFCERFSYYGMRALLVLYFRNFLGWDDDLSTAIYHTFVALCYLTPILGALIADSWLGKFKTIVSLSIVYTIGQAVISVSSINDLTDHDHDGSPNNLPLHVALSMIGLALIALGTGGIKPCVSAFGGDQFEEGQEKQRNRFFSIFYLAINAGSLLSTIITPILRVQQCGIHSQQACYPLAFGVPAALMAVALIVFVLGSGMYKKFQPQGNIMGKVAKCIRFAIKNRFRHRSKAFPKRNHWLDWAKEKYDERLISQIKIMTKVMFLYIPLPMFWALFDQQGSRWTLQATTMTGKIGTIEIQPDQMQTVNAILIVIMVPIVDAVVYPLIAKCGFNFTSLKKMTVGMFLASMAFVVAAIVQVEIDKTLPVFPSGNQVQIKVLNIGNNDMAVYFPGKNVTVAQMSQTDTFMTFDVDQLTSINVSSPGSPGVTTVAHEFEPGHRHTLLVWGPNLYRVVKDGLNQKPEKGENGIRFVSTLNEMITIKMSGKVYENVTSHSASNYQFFPSGQKDYTINTTEIAPNCSSDFKSSNLDFGSAYTYVIRSRASDGCLEVKEFEDIPPNTVNMALQIPQYFLLTCGEVVFSVTGLEFSYSQAPSNMKSVLQAGWLLTVAIGNIIVLIVAEAGHFDKQWAEYVLFASLLLVVCIIFAIMARFYTYINPAEIEAQFDEDEKKKGVGKENPYSSLEPVSQTNM"}}, "key": {"PEPT1 [1]": {"system": "PEPT1", "experiment": "Drug uptake in Xenopus laevis oocytes expressing chicken PEPT1 measured at pH 6 and -60 mV by two-electrode voltage-clamp electrophysiology", "type": "ADME, cell-based, Gallus gallus", "settings": "Xenopus laevis oocytes expressing chicken PEPT1, pH 6"}, "[2]": {"target": "T1, Solute carrier family 15 member 1 (Oryctolagus cuniculus, UniProt P36836)", "T1 sequence (P36836 whole entry)": "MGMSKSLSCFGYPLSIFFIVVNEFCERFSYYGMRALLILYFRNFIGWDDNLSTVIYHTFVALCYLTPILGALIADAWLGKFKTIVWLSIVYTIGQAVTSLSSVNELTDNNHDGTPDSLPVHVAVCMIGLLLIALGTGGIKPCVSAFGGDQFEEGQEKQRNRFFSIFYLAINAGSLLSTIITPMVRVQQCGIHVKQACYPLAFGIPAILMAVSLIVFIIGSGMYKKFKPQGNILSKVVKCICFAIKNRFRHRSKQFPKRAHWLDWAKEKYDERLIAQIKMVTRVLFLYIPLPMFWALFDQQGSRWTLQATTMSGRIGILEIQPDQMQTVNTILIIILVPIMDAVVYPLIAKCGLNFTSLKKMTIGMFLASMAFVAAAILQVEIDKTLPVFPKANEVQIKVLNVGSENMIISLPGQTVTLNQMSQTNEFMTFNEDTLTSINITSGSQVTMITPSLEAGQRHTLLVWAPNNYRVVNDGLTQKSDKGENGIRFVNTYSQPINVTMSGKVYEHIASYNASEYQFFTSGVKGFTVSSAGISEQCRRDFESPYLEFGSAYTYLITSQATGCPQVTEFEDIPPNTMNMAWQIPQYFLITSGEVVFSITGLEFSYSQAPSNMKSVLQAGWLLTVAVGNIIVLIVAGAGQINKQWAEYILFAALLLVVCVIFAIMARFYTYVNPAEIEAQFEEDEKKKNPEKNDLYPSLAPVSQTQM", "experiment": "Drug uptake in Xenopus laevis oocytes expressing rabbit PEPT1 measured at pH 5.5 and -60 mV by two-electrode voltage-clamp electrophysiology", "type": "ADME, cell-based"}, "PEPT1 [3]": {"system": "PEPT1", "experiment": "Drug uptake in CHO cells expressing pig PEPT1 measured at pH 6", "type": "ADME, cell-based, Sus scrofa", "settings": "CHO cells expressing pig PEPT1, pH 6"}, "PEPT1 [4]": {"system": "PEPT1", "experiment": "Drug uptake in human HeLa cells expressing monkey PEPT1 measured at pH 6", "type": "ADME, cell-based, Macaca mulatta", "settings": "rhesus monkey, HeLa cells expressing monkey PEPT1, pH 6"}, "PEPT1 [5]": {"system": "PEPT1", "experiment": "Drug uptake in Xenopus laevis oocytes expressing sheep PEPT1 measured at pH 5.5 and -60 mV by two-electrode voltage-clamp electrophysiology", "type": "ADME, cell-based, Ovis aries", "settings": "Xenopus laevis oocytes expressing sheep PEPT1, pH 5.5"}, "PEPT1 [6]": {"system": "PEPT1", "experiment": "Drug uptake in CHO cells expressing chicken PEPT1 measured at pH 6", "type": "ADME, cell-based, Gallus gallus", "settings": "CHO cells expressing chicken PEPT1, pH 6"}, "PEPT1 [7]": {"system": "PEPT1", "experiment": "Ratio of Km for human recombinant PEPT1 expressed in Pichia pastoris GS115 to Km for mouse recombinant PEPT1 expressed in Pichia pastoris GS115", "type": "ADME", "settings": "not told"}, "[8]": {"experiment": "Ratio of Km for human recombinant PEPT1 expressed in Pichia pastoris GS115 to Km for rat recombinant PEPT1 expressed in Pichia pastoris GS115", "type": "ADME"}, "PEPT1 [9]": {"system": "PEPT1", "experiment": "Drug uptake in Xenopus laevis oocytes expressing salmon PEPT1 measured at pH 6.5 and -60 mV by two-electrode voltage-clamp electrophysiology", "type": "ADME, cell-based", "settings": "salmonidae, Xenopus laevis oocytes expressing salmon PEPT1, pH 6.5"}, "[10]": {"substrate": "CN(CC(=O)O)C(=O)CN", "experiment": "Drug uptake in Xenopus laevis oocytes expressing mouse PEPT1 measured at pH 5.5 and -60 mV by two-electrode voltage-clamp electrophysiology", "type": "ADME, cell-based"}, "[11]": {"substrate": "CN(CC(=O)O)C(=O)CN", "experiment": "Activity at mouse recombinant PEPT1 expressed in Pichia pastoris GS115 after 30s by dual-channel liquid scintillation counting analysis", "type": "ADME", "method_in_brief": "(§1)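 [3H]GlySar concentration series 0.005-10 mM, 30-s uptake at 24°C in 100 mM potassium phosphate pH 6.5. Cells come from His+Mut+ GS115 transformants induced 20-24 h in methanol medium. Uptake is normalised to OD600. Data are fitted to Michaelis-Menten plus a first-order nonsaturable term (Kd), weighting unity. Parameters are mean ± SE (n=9).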"}, "[12]": {"substrate": "CN(CC(=O)O)C(=O)CN", "experiment": "Activity at human recombinant PEPT1 expressed in Pichia pastoris GS115 after 30s by dual-channel liquid scintillation counting analysis", "type": "ADME", "method_in_brief": "as §1"}, "[13]": {"substrate": "CN(CC(=O)O)C(=O)CN", "experiment": "Drug uptake in human HeLa cells expressing human PEPT1 measured at pH 6", "type": "ADME, cell-based"}, "[14]": {"substrate": "CN(CC(=O)O)C(=O)CN", "experiment": "Activity at rat recombinant PEPT1 expressed in Pichia pastoris GS115 after 30s by dual-channel liquid scintillation counting analysis", "type": "ADME", "method_in_brief": "as §1"}, "[15]": {"substrate": "CN(CC(=O)O)C(=O)CN", "experiment": "Drug uptake in Xenopus laevis oocytes expressing rat PEPT1 measured at pH 6", "type": "ADME, cell-based"}}, "note": "Non-standard residues stand in square brackets, D forms with d. Residues, ends and D or L forms follow the SMILES beside them. Sar = CNCC(=O)O"}
{"molecule": "CN(CC(=O)O)C(=O)CN", "note": "[GLYCYLSARCOSINE] (H-Gly-[Sar]-OH)", "values": [{"measurement": "Km", "setting": "PEPT1 [1]", "value": 470, "unit": "µM"}, {"measurement": "Km", "setting": "[2]", "value": 1900, "unit": "µM"}, {"measurement": "Km", "setting": "PEPT1 [3]", "value": 940, "unit": "µM"}, {"measurement": "Km", "setting": "PEPT1 [4]", "value": 350, "unit": "µM"}, {"measurement": "Km", "setting": "PEPT1 [5]", "value": 610, "unit": "µM"}, {"measurement": "Km", "setting": "PEPT1 [6]", "value": 2600, "unit": "µM"}, {"measurement": "selectivity ratio", "setting": "PEPT1 [7]", "value": 2.9}, {"measurement": "Ratio", "setting": "[8]", "value": 5.4}, {"measurement": "Km", "setting": "PEPT1 [9]", "value": 500, "unit": "µM"}]}
{"molecule": "B1", "values": [{"measurement": "Km", "setting": "[10]", "value": 750, "unit": "µM"}, {"measurement": "Km", "setting": "[11]", "value": 300, "unit": "µM"}]}
{"molecule": "B2", "values": [{"measurement": "Km", "setting": "[12]", "value": 860, "unit": "µM"}, {"measurement": "Km", "setting": "[13]", "value": 290, "unit": "µM"}]}
{"molecule": "B3", "values": [{"measurement": "Km", "setting": "[14]", "value": 160, "unit": "µM"}, {"measurement": "Km", "setting": "[15]", "value": 240, "unit": "µM"}]}
